Active and inactive are the calls of the source. The calls are words filed in the database; no cut-off is given here.
Legend:
A549 [1] = test: Induction of apoptosis in human A549 cells assessed as viable cells at 1.25 uM after 48 hrs by Annexin-V/propidium iodide staining based flow cytometry (reference value: 93.39%); type: functional; settings: A549, 48 h, read-out: Activity
A549 [2] = test: Induction of apoptosis in human A549 cells assessed as early apoptotic cells at 1.25 uM after 48 hrs by Annexin-V/propidium iodide staining based flow cytometry (reference value: 5.27%); type: functional
A549 [3] = test: Induction of apoptosis in human A549 cells assessed as viable cells at 10 uM after 48 hrs by Annexin-V/propidium iodide staining based flow cytometry (reference value: 93.39%); type: functional; settings: A549, 48 h, read-out: Activity
A549 [4] = test: Induction of apoptosis in human A549 cells after 48 hrs by Annexin-V/propidium iodide staining based flow cytometry; type: functional, cell-based
HCT-116 = test: Cytotoxicity against human HCT116 cells assessed as cell growth inhibition after 48 hrs by MTT assay; type: functional, cell-based; settings: HCT-116, 48 h
Method in brief: (§1)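 MTT assay. Cells were seeded at 1×10^4 per well in their medium with 10% FBS and allowed 24 h at 37 °C. Compound diluted in medium was added alongside a vehicle control and left for 48 h. MTT (0.5 mg/mL) was then added for 4 h, formazan dissolved in DMSO, and absorbance read at 570 nm. IC50 is the concentration inhibiting 50% of cells.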

A549 [5] = test: Induction of apoptosis in human A549 cells assessed as necrotic cells at 1.25 uM after 48 hrs by Annexin-V/propidium iodide staining based flow cytometry (reference value: 0.63%); type: functional
A549 [6] = test: Induction of apoptosis in human A549 cells assessed as early apoptotic cells at 2.5 uM after 48 hrs by Annexin-V/propidium iodide staining based flow cytometry (reference value: 5.27%); type: functional
A549 [7] = test: Cell cycle arrest in human A549 cells assessed as accumulation at G2/M phase at 10 uM after 48 hrs by propidium iodide-staining based flow cytometry (reference value: 34.25 +/- 5.75%); type: functional
A549 [8] = test: Induction of ROS generation in human A549 cells after 24 hrs by DCFDA dye-based fluorescent microscopy; type: functional, cell-based
Method in brief: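 A549 cells (1×10^6 cells/mL) were left to adhere overnight, then treated 24 h with 1.25, 2.5, 5.0 or 10.0 μM. Medium was replaced with medium containing 10 μM DCFDA for 30 min in the dark. Fluorescence was read on a plate reader (ex 488/em 525 nm) and cells were imaged by fluorescence microscopy. NAC and H2O2 (positive control) were included. Mean ± SEM, n=3.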

A549 [9] = test: Induction of apoptosis in human A549 cells assessed as viable cells at 5 uM after 48 hrs by Annexin-V/propidium iodide staining based flow cytometry (reference value: 93.39%); type: functional; settings: A549, 48 h, read-out: Activity
A549 [10] = test: Cytotoxicity against human A549 cells assessed as cell growth inhibition after 48 hrs by MTT assay; type: functional, cell-based; settings: A549, 48 h; method in brief: as §1
PC-3 = test: Cytotoxicity against human PC3 cells assessed as cell growth inhibition after 48 hrs by MTT assay; type: functional, cell-based; settings: PC-3, 48 h; method in brief: as §1
HT-29 = test: Cytotoxicity against human HT-29 cells assessed as cell growth inhibition after 48 hrs by MTT assay; type: functional, cell-based; settings: HT-29, 48 h; method in brief: as §1
A549 [11] = test: Induction of mitochondrial membrane potential loss in human A549 cells assessed as depolarized cell population at 10 uM after 24 hrs by JC-1-dye based flow-cytometry (reference value: 8.31 +/- 3.72%)
A549 [12] = test: Cytotoxicity against human A549 cells assessed as reduction in cell viability by measuring cell detachment at 1.25 to 10 uM after 48 hrs by phase contrast microscopy; type: functional, cell-based
Method in brief: (§2)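 A549 cells (1×10^5 cells/mL) were plated in 6-well plates and left to adhere overnight. They were then incubated 48 h with 1.25, 2.5, 5.0 or 10.0 μM and examined for morphological changes by phase contrast microscopy at 200X.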

A549 [13] = test: Induction of apoptosis in human A549 cells assessed as early apoptotic cells at 10 uM after 48 hrs by Annexin-V/propidium iodide staining based flow cytometry (reference value: 5.27%); type: functional
A549 [14] = test: Induction of apoptosis in human A549 cells assessed as membrane blebbing at 10 uM after 48 hrs by AO/EB double staining based fluorescence microscopy; type: functional, cell-based
Method in brief: (§3)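 A549 cells (1×10^6 cell/ml) were treated with different concentrations for 48 h at 37 °C in 5% CO2. Acridine orange and ethidium bromide (10 μg/mL each) were added, and after 10 min cells were viewed by fluorescence microscopy (ex 488/em 550 nm) at 200x.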

A549 [15] = test: Induction of apoptosis in human A549 cells assessed as apoptotic body formation at 10 uM after 48 hrs by AO/EB double staining based fluorescence microscopy; type: functional, cell-based; method in brief: as §3
A549 [16] = test: Induction of apoptosis in human A549 cells assessed as viable cells at 2.5 uM after 48 hrs by Annexin-V/propidium iodide staining based flow cytometry (reference value: 93.39%); type: functional; settings: A549, 48 h, read-out: Activity
A549 [17] = test: Induction of apoptosis in human A549 cells assessed as late apoptotic cells at 10 uM after 48 hrs by Annexin-V/propidium iodide staining based flow cytometry (reference value: 0.71%); type: functional
A549 [18] = test: Induction of apoptosis in human A549 cells assessed as late apoptotic cells at 1.25 uM after 48 hrs by Annexin-V/propidium iodide staining based flow cytometry (reference value: 0.71%); type: functional
A549 [19] = test: Induction of apoptosis in human A549 cells assessed as late apoptotic cells at 2.5 uM after 48 hrs by Annexin-V/propidium iodide staining based flow cytometry (reference value: 0.71%); type: functional
A549 [20] = test: Induction of apoptosis in human A549 cells assessed as necrotic cells at 2.5 uM after 48 hrs by Annexin-V/propidium iodide staining based flow cytometry (reference value: 0.63%); type: functional
A549 [21] = test: Induction of apoptosis in human A549 cells assessed as necrotic cells at 10 uM after 48 hrs by Annexin-V/propidium iodide staining based flow cytometry (reference value: 0.63%); type: functional
A549 [22] = test: Induction of apoptosis in human A549 cells assessed as cell shrinkage at 10 uM after 48 hrs by AO/EB double staining based fluorescence microscopy; type: functional; method in brief: as §3
A549 [23] = test: Induction of apoptosis in human A549 cells assessed as necrotic cells at 5 uM after 48 hrs by Annexin-V/propidium iodide staining based flow cytometry (reference value: 0.63%); type: functional
A549 [24] = test: Cytotoxicity against human A549 cells assessed as reduction in cell viability by measuring cell shrinkage at 1.25 to 10 uM after 48 hrs by phase contrast microscopy; type: functional, cell-based; method in brief: as §2
A549 [25] = test: Induction of apoptosis in human A549 cells assessed as early apoptotic cells at 5 uM after 48 hrs by Annexin-V/propidium iodide staining based flow cytometry (reference value: 5.27%); type: functional
A549 [26] = test: Induction of apoptosis in human A549 cells assessed as nuclei condensation at 1.25 to 10 uM after 48 hrs by DAPI staining-based fluorescence microscopy; type: functional, cell-based
Method in brief: (§4)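 A549 cells were treated for 48 h, washed with PBS, and permeabilised with 0.1% Tween 20 for 10 min. They were stained with 1 μM DAPI and viewed by fluorescence microscopy (ex 359/em 461 nm, DAPI filter) at 200X.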

A549 [27] = test: Induction of apoptosis in human A549 cells assessed as late apoptotic cells at 5 uM after 48 hrs by Annexin-V/propidium iodide staining based flow cytometry (reference value: 0.71%); type: functional
A549 [28] = test: Cell cycle arrest in human A549 cells assessed as accumulation at sub G1 phase after 48 hrs by propidium iodide-staining based flow cytometry; type: functional
[29] = Inhibition of pig brain tubulin polymerization assessed as reduction in tubulin assembly by fluorescence-based assay; design: species or system Sus scrofa
Method in brief: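 Kit assay with porcine brain tubulin (2 mg/mL) in 80 mM PIPES pH 6.9, 2.0 mM MgCl2, 0.5 mM EGTA, 1.0 mM GTP and glycerol. Test compound was used at final 10, 5, 2.5 or 1.25 μM. Polymerization was followed for 1 h at 37 °C by fluorescence reporter incorporation (ex 360/em 440 nm). Runs were in duplicate, and IC50 is the concentration inhibiting 50% of assembly versus control.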

A549 [30] = test: Induction of mitochondrial membrane potential loss in human A549 cells assessed as increase in depolarized cell population after 24 hrs by JC-1-dye based flow-cytometry
A549 [31] = test: Induction of apoptosis in human A549 cells assessed as horse-shoe shaped nuclei at 1.25 to 10 uM after 48 hrs by DAPI staining-based fluorescence microscopy; type: functional, cell-based; method in brief: as §4
MCF7 = test: Cytotoxicity against human MCF7 cells assessed as cell growth inhibition after 48 hrs by MTT assay; type: functional, cell-based; settings: MCF7, 48 h; method in brief: as §1
A549 [32] = test: Induction of apoptosis in human A549 cells assessed as chromatin condensation at 10 uM after 48 hrs by AO/EB double staining based fluorescence microscopy; type: functional, cell-based; method in brief: as §3
DU-145 = test: Cytotoxicity against human DU145 cells assessed as cell growth inhibition after 48 hrs by MTT assay; type: functional, cell-based; settings: DU-145, 48 h; method in brief: as §1
A549 [33] = test: Cell cycle arrest in human A549 cells assessed as accumulation at sub G1 phase at 10 uM after 48 hrs by propidium iodide-staining based flow cytometry (reference value: 4.52 +/- 2.47%); type: functional

COc1cc2c3c(c4cc(OC)c(OC)cc4c2cc1OC)C(c1ccc2c(c1)OCO2)CC(=O)N3 (centres undefined)
viability at 1.25 µM (A549 [1]): 89.1% | Activity (A549 [2]): 9.5% | viability at 10 µM (A549 [3]): 47.5% | Activity (A549 [4]): Dose-dependent effect | IC50 (HCT-116): 7.61 µM | Activity (A549 [5]): 0.09% | Activity (A549 [6]): 17.3% | Activity (A549 [7]): 61.2% | Activity (A549 [8]): Dose-dependent effect | viability at 5 µM (A549 [9]): 74.2% | IC50 (A549 [10]): 3.17 µM | IC50 (PC-3): 12.1 µM | IC50 (HT-29): 7.84 µM | Activity (A549 [11]): 79.8% | Activity (A549 [12]): Dose-dependent effect | Activity (A549 [13]): 50.6% | Activity (A549 [14]): Active | Activity (A549 [15]): Active | viability at 2.5 µM (A549 [16]): 81.8% | Activity (A549 [17]): 1.93% | Activity (A549 [18]): 1.32% | Activity (A549 [19]): 0.85% | Activity (A549 [20]): 0.01% | Activity (A549 [21]): 0.01% | Activity (A549 [22]): Active | Activity (A549 [23]): 0.01% | Activity (A549 [24]): Dose-dependent effect | Activity (A549 [25]): 24.86% | Activity (A549 [26]): Active | Activity (A549 [27]): 0.92% | Activity (A549 [28]): Dose-dependent effect | IC50 [29]: 5.15 µM | Activity (A549 [30]): Dose-dependent effect | Activity (A549 [31]): Active | IC50 (MCF7): 9.59 µM | Activity (A549 [32]): Active | IC50 (DU-145): 17.5 µM | Activity (A549 [33]): 31.22%

COc1ccc(C2CC(=O)Nc3c2c2cc(OC)c(OC)cc2c2cc(OC)c(OC)cc32)cc1 (centres undefined)
IC50 (HCT-116): > 20 µM | IC50 (A549 [10]): 8.94 µM | IC50 (PC-3): 19.1 µM | IC50 (HT-29): 16.7 µM | IC50 (MCF7): > 20 µM | IC50 (DU-145): 17 µM

— ChEMBL document CHEMBL4219132, “Sulfamic acid promoted one-pot synthesis of phenanthrene fused-dihydrodibenzo-quinolinones: Anticancer activity, tubulin polymerization inhibition and apoptosis inducing studies” (Bioorg Med Chem, 2018)
